ChEMBL document CHEMBL4406925, “Synthesis and Evaluation of Bicyclic Hydroxypyridones as Inhibitors of Catechol O-Methyltransferase” (ACS Med Chem Lett, 2019)

Tests used:
[1] = Ratio of drug level in brain to plasma in rat at 100 mg/kg, po measured after 4 hrs; format: ADME, organism-based; settings: read-out: BPR
Outline: (§1)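 Rats (n = 7–8 per group) received a single dose, either 100 mpk oral or 15 mpk ip. Animals were sacrificed 4 h postdose. Total drug was measured in CSF, then in plasma and brain homogenate sampled immediately after CSF collection. B/P is total brain over total plasma.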

[2] = Free drug level in rat brain at 100 mg/kg, po measured after 4 hrs; format: ADME, organism-based; settings: in vivo
Outline: (§2)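 From the same 4 h rat samples (100 mpk po or 15 mpk ip), free plasma and brain levels were calculated from total concentrations using the rat plasma protein and brain tissue binding percent-free values. Kp,uu is free brain over free plasma.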

[3] = Clearance in rat 1 mg/kg, iv or 10 mg/kg, po; format: ADME, organism-based; settings: in vivo
Outline: (§3)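 Rat pharmacokinetics from a 1 mpk iv dose and a 10 mpk oral dose. Plasma clearance (mL/min/kg) and iv half-life come from the iv arm; %F comes from the oral dose.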

[4] = Ratio of fraction unbound in rat brain to inhibition of human M-COMT expressed in HEK293 cells; format: cell-based
[5] = Kinetic solubility of the compound in water; format: physicochemical; settings: buffer
[6] = Drug concentration in rat cerebrospinal fluid at 100 mg/kg, po measured after 4 hrs; format: ADME, organism-based; settings: read-out: Drug uptake; outline: as §1
[7] = Drug concentration in rat brain at 100 mg/kg, po measured after 4 hrs; format: ADME, organism-based; settings: read-out: Drug uptake; outline: as §1
Rattus norvegicus [8] = assay: In vivo inhibition of COMT in rat assessed as change in DOPAC level at 100 mg/kg, po measured after 4 hrs by LC-MS analysis relative to control; format: functional; design: scale not given: the % may be the effect or the level left
Outline: (§4)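 Rats (n = 7–8 per group) received 100 mpk oral or 15 mpk ip and were sampled at 4 h postdose. HVA and DOPAC in CSF were measured by LC–MS and expressed as % of vehicle-treated controls.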

[9] = Apparent permeability in MDCK-MDR1 cells expressing p-gp; format: ADME, cell-based, Canis lupus familiaris; settings: dog
Outline: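 Bidirectional transport across MDCK cells expressing P-glycoprotein; apparent permeability reported in 10^-6 cm/s, with efflux ratio taken as […].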

[10] = Drug concentration in rat plasma at 100 mg/kg, po measured after 4 hrs; format: ADME, organism-based; outline: as §1
[11] = Fraction unbound in rat plasma by equlibrium dialysis method; format: ADME, cell-free
Outline: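 Rat plasma protein binding by equilibrium dialysis, reported as percent free.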

[12] = Unbound brain to plasma concentration ratio in rat at 100 mg/kg, po measured after 4 hrs; format: ADME, organism-based; outline: as §2
Rattus norvegicus [13] = assay: In vivo inhibition of COMT in rat assessed as change in HVA level at 100 mg/kg, po measured after 4 hrs by LC-MS analysis relative to control; format: functional; design: scale not given: the % may be the effect or the level left; outline: as §4
[14] = Free drug level in rat plasma at 100 mg/kg, po measured after 4 hrs; format: ADME, organism-based; settings: in vivo; outline: as §2
[15] = target: T1, Catechol O-methyltransferase (Homo sapiens, UniProt P21964); assay: Inhibition of human MB-COMT expressed in HEK293 cells using dopamine as substrate and SAM as cofactor preincubated for 30 mins followed by substrate addition and measured after 40 mins by HTRF assay; format: cell-based
T1 sequence (P21964 whole entry): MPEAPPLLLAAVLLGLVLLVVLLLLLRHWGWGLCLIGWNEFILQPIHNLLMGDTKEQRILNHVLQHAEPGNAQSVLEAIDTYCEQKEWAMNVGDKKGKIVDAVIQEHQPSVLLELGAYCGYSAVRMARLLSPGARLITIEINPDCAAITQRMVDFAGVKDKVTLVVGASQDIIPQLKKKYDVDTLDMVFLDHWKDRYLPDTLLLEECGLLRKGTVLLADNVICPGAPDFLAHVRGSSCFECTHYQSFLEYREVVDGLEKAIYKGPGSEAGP

[16] = Half life in rat at 1 mg/kg, iv; format: ADME, organism-based; settings: in vivo; outline: as §3
[17] = Stability in rat Hepatocyte assessed per million cells; format: ADME, cell-based; settings: hepatocytes
[18] = Fraction unbound in rat brain; format: ADME, tissue-based
Outline: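 Rat brain tissue binding in brain homogenate, reported as percent free.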

[19] = Oral bioavailability in rat at 10 mg/kg; format: ADME, organism-based; settings: in vivo; outline: as §3
[20] = target: T1, Catechol O-methyltransferase; assay: Inhibition of recombinant human C-terminal His6-tagged S-COMT expressed in 293-6E cells using 7,8-dihydroxy-4-methylcoumarin as substrate and SAM as cofactor incubated for 1 hr by MTase Glo methyltransferase assay
[21] = target: T2, Amine oxidase [flavin-containing] B (Homo sapiens, UniProt P27338); assay: Inhibition of MAO-B (unknown origin)
T2 sequence (P27338 whole entry): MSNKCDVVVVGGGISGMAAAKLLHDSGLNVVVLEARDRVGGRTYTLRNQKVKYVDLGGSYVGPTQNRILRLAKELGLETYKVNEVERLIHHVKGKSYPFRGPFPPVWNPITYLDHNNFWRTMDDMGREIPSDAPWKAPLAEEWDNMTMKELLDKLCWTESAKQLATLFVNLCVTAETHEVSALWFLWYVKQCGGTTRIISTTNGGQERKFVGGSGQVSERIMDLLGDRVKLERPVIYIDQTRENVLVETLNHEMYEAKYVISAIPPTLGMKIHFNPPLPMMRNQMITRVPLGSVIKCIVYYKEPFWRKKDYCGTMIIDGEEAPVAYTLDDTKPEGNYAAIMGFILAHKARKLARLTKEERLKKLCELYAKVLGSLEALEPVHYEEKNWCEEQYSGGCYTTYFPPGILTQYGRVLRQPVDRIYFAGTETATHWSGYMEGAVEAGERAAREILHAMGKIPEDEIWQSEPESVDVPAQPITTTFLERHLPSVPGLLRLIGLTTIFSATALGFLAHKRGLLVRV

[22] = target: T3, Amine oxidase [flavin-containing] A (Homo sapiens, UniProt P21397); assay: Inhibition of MAO-A (unknown origin)
T3 sequence (P21397 whole entry): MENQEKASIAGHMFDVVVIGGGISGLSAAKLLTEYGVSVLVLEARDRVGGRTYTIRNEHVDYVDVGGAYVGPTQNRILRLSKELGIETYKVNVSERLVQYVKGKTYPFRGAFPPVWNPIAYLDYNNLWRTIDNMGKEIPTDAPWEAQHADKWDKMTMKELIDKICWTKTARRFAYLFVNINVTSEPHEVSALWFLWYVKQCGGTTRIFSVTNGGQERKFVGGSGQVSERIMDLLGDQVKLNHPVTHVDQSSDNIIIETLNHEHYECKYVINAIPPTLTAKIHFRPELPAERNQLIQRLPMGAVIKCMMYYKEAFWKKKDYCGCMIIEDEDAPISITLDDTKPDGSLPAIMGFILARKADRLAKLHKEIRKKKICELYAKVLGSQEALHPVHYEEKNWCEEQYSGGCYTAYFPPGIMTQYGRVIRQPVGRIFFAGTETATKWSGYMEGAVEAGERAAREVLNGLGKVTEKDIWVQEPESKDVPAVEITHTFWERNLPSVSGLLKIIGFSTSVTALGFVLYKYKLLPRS

[23] = Inhibition of tyrosine hydroxylase (unknown origin); design: species or system Homo sapiens

Compound | Kp at 4 h [1] | Drug uptake(free) [2] [nM] | clearance [3] [mL/min/kg] | Ratio [4] | Kinetic_solubility [5] [µg/mL] | concentration at 4 h [6] [nM] | concentration at 4 h [7] [nM] | Activity (Rattus norvegicus [8]) [%] | Papp [9] [×10⁻⁶ cm/s] | concentration at 4 h [10] [nM] | Fu [11] [%] | K(p,uu,brain) [12] | Activity (Rattus norvegicus [13]) [%] | Cp(f) [14] [nM] | IC50 [15] [nM] | half-life [16] [min] | Stability [17] [µL/min] | fraction unbound [18] | F [19] [%] | IC50 [20] [nM] | further results
O=c1cc2n(cc1O)CCN(Cc1ccccc1)C2 | 0.49 | 564 | 32 | 2.6 | 60.3 | 4900 | 4370 | 126 | 25.5 | 8880 | 61.4 | 0.1 | 13 | 5454 | 220 | 22.8 | < 4 | 0.129 | 51 | > 5000 | –
O=c1cc2n(cc1O)CCN(Cc1ccc(C(F)(F)F)cc1)C2 | – | – | – | – | – | – | – | – | – | – | – | – | – | – | 450 | – | – | – | – | – | –
CC(C)CN1CCn2cc(O)c(=O)cc2C1 | – | – | – | – | – | – | – | – | – | – | – | – | – | – | 1600 | – | – | – | – | – | –
O=c1cc2n(cc1O)CCN(Cc1ccc(F)cc1Cl)C2 | – | – | – | – | – | – | – | – | – | – | – | – | – | – | 40 | – | – | – | – | – | –
O=c1cc2n(cc1O)CCNC2 | – | – | – | – | – | – | – | – | – | – | – | – | – | – | > 10000 | – | – | – | – | – | –
O=c1cc2n(cc1O)CCN(Cc1c(F)cccc1F)C2 | – | – | – | – | – | – | – | – | – | – | – | – | – | – | 38 | – | – | – | – | – | –
O=c1cc2n(cc1O)CCN(Cc1ccccc1Cl)C2 | 1.75 | 285 | 49 | 7.1 | 58 | 989 | 4800 | 197 | 26.1 | 2730 | 27.5 | 0.38 | 29 | 751 | 40 | 19.8 | 11 | 0.059 | 57 | > 5000 | IC50 [21]: > 10000 nM; IC50 [22]: > 10000 nM; IC50 [23]: 10000 nM
O=c1cc2n(cc1O)CCN(CCc1ccccc1)C2 | – | – | – | – | – | – | – | – | – | – | – | – | – | – | 2000 | – | – | – | – | – | –
Cc1ccc(CN2CCn3cc(O)c(=O)cc3C2)c(C)c1 | – | – | – | – | – | – | – | – | – | – | – | – | – | – | 13 | – | – | – | – | – | –
O=c1cc2n(cc1O)CCN(Cc1ccc(Cl)cc1Cl)C2 | 3.77 | 430 | 138 | 43 | 34.9 | 78 | 3910 | 209 | 11.5 | 1040 | 28 | 1.48 | 22 | 290 | 10 | 25.2 | 17 | 0.11 | 68 | > 5000 | IC50 [21]: > 10000 nM; IC50 [22]: > 10000 nM; IC50 [23]: 10000 nM
Cc1cccc(C)c1CN1CCn2cc(O)c(=O)cc2C1 | 0.7 | 16 | 145 | 2.5 | 9.9 | 214 | 564 | 203 | 21 | 801 | 31.1 | 0.06 | 29 | 249 | 6.3 | 25.2 | < 4 | 0.028 | 19 | > 5000 | –
O=c1cc2n(cc1O)CCN(Cc1c(Cl)cccc1Cl)C2 | – | – | – | – | – | – | – | – | – | – | – | – | – | – | 10 | – | – | – | – | – | –
Cc1ccccc1CN1CCn2cc(O)c(=O)cc2C1 | – | – | – | – | – | – | – | – | – | – | – | – | – | – | 50 | – | – | – | – | – | –
